# Measurements published in ChEMBL document CHEMBL1134977, “Design and synthesis of ethyl pyrrolidine-5,5-trans-lactams as inhibitors of hepatitis C virus NS3/4A protease” (Bioorg Med Chem Lett, 2002).
# Residues, ends and D or L forms follow the SMILES beside them. *: point of attachment. X1 = CCC1C(=O)N(S(C)(=O)=O)[C@H]2CCN(*)[C@H]12
# Assays:
# [1] = target: T1, Hepatitis C virus serine protease, NS3/NS4A (Hepatitis C virus, UniProt A3EZI9+D2K2A8); experiment: Inhibitory concentration against hepatitis C virus NS3/4A protease on 4 hr pre-incubation in chromogenic assay; type: protein-complex assay, Hepacivirus hominis
# Procedure, shortened: (§1)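 Chromogenic read-out with the NS3 protease domain at 0.56 µM and synthetic 18-mer NS4A cofactor peptide at 0.8 µM. Substrate was Ac-E-D-V-V-P-C-pNO2 anilide at 1.5 mM (Km 1.85 mM). Compound was pre-incubated with enzyme for 2, 4 or 18 h before substrate addition.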
# [2] = target: T1, Hepatitis C virus serine protease, NS3/NS4A; experiment: Inhibitory concentration against hepatitis C virus NS3/4A protease on 18 hr preincubation in chromogenic assay; type: protein-complex assay, Hepacivirus hominis; procedure, shortened: as §1
# [3] = target: T1, Hepatitis C virus serine protease, NS3/NS4A; experiment: Inhibitory concentration against hepatitis C virus NS3/4A protease on 18 h pre-incubation in fluorogenic assay; type: protein-complex assay, Hepacivirus hominis
# Procedure, shortened: (§2)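 Fluorogenic assay with full-length NS3/4A protein at 20 nM (NS3:4A 1:1). Substrate was Abz-E-D-V-V-P-C-S-M-S-(3-NO2)-Y-H at 25 µM (Km 5 µM). Compound was pre-incubated with enzyme for 4 or 18 h before substrate addition.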
# [4] = target: T1, Hepatitis C virus serine protease, NS3/NS4A; experiment: Inhibitory concentration against hepatitis C virus NS3/4A protease on 4 hr pre-incubation in fluorogenic assay; type: protein-complex assay, Hepacivirus hominis; procedure, shortened: as §2
# [5] = target: T2, Hepatitis C virus serine protease, NS3/NS4A (Hepatitis C virus) (UniProt D2K2A8+A3EZI9); experiment: Compound was tested for inhibition of hepatitis C virus NS3/4A protease at 100 uM 2 hr pre-incubation in chromogenic assay; type: protein-complex assay; settings: Hepacivirus hominis
# [6] = target: T2, Hepatitis C virus serine protease, NS3/NS4A (Hepatitis C virus); experiment: Inhibitory concentration against hepatitis C virus NS3/4A protease on 18 h pre-incubation in chromogenic assay; type: protein-complex assay; parameters: concentration or dose not given beside the values; settings: Hepacivirus hominis; concentration not given here; procedure, shortened: as §1
# [7] = target: T1, Hepatitis C virus serine protease, NS3/NS4A; experiment: Inhibitory concentration against hepatitis C virus NS3/4A protease on 2 hr pre-incubation in chromogenic assay; type: protein-complex assay, Hepacivirus hominis; procedure, shortened: as §1
# T1 sequence (D2K2A8 whole entry, the tested form may be a part): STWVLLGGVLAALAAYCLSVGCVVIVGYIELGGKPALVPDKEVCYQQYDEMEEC
# T1 sequence (A3EZI9 whole entry, the tested form may be a part): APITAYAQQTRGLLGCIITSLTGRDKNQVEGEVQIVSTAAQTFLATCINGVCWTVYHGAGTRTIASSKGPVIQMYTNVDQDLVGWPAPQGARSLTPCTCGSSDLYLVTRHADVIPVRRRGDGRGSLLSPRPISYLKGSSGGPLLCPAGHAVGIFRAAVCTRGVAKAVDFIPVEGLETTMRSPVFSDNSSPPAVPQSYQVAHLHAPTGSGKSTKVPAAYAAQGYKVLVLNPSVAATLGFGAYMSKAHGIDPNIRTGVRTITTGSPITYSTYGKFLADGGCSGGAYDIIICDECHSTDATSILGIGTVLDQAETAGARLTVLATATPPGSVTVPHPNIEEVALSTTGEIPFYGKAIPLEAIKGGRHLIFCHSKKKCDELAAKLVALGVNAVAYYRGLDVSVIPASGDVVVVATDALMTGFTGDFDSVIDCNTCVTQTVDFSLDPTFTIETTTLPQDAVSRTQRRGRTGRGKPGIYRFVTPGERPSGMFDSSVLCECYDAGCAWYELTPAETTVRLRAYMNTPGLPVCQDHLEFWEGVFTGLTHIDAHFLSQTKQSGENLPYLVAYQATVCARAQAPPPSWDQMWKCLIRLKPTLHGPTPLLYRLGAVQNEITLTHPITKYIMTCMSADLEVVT
Compound,IC50 [1] [µM],IC50 [2] [µM],IC50 [3] [µM],IC50 [4] [µM],inhibition [5] [%],inhibition [6] [%],IC50 [7] [µM]
CC[C@H]1C(=O)N(C(C)=O)[C@H]2CCN(C(=O)[C@@H](NC(=O)OC(C)(C)C)C(C)C)[C@H]12,> 400,147,447,216,,,
CC[C@@H]1C(=O)N(C(C)=O)[C@H]2CCN(C(=O)[C@@H](NC(=O)OC(C)(C)C)C(C)C)[C@H]12,88,45,194,193,,,
CC[C@@H]1C(=O)N(S(C)(=O)=O)[C@H]2CCN(C(=O)[C@@H](NC(=O)OC(C)(C)C)C(C)C)[C@H]12,30,22,,,,,
CCC1C(=O)N(S(C)(=O)=O)[C@H]2CCN(C(=O)CNC(=O)[C@@H](NC(=O)[C@H](CC(=O)O)NC(=O)[C@H](CCC(=O)O)NC(C)=O)C(C)C)[C@H]12 (stereo partly specified) (Ac-EDVG-X1),,,,,10,24,
CCC1C(=O)N(S(C)(=O)=O)[C@H]2CCN(C(=O)[C@@H](N)C(C)C)[C@H]12 (stereo partly specified),,,,,11,41,
CCC1C(=O)N(S(C)(=O)=O)[C@H]2CCN(C(=O)[C@@H]3CCCN3C(=O)[C@@H](NC(=O)[C@H](CC(=O)O)NC(=O)[C@H](CCC(=O)O)NC(C)=O)C(C)C)[C@H]12 (stereo partly specified) (Ac-EDVP-X1),,,,,5,11,
"CCC1C(=O)N(S(C)(=O)=O)[C@H]2CCN(C(=O)[C@@H](NC(=O)OC(C)(C)C)C(C)C)C12 (single isomer, unassigned)",62,27,140,182,52,,

# Continued, values first:
IC50 [1] [µM],IC50 [2] [µM],IC50 [3] [µM],IC50 [4] [µM],inhibition [5] [%],inhibition [6] [%],IC50 [7] [µM],Compound
,,,,24,85,,"CCC1C(=O)N(S(C)(=O)=O)[C@H]2CCN(C(=O)C(NC(=O)[C@@H](NC(=O)[C@H](CC(=O)O)NC(=O)[C@H](CCC(=O)O)NC(C)=O)C(C)C)C(C)C)[C@H]12 (single isomer, unassigned)"
,,,,21,45,,CCC1C(=O)N(S(C)(=O)=O)[C@H]2CCN(C(=O)[C@@H](NC(=O)[C@@H](NC(C)=O)C(C)C)C(C)C)[C@H]12 (stereo partly specified)
69,19,284,> 400,,,69,CCC1C(=O)N(S(C)(=O)=O)[C@H]2CCN(C(=O)[C@@H](NC(=O)[C@@H](NC(=O)[C@H](CC(=O)O)NC(=O)[C@H](CCC(=O)O)NC(C)=O)C(C)C)C(C)C)[C@H]12 (stereo partly specified) (Ac-EDVV-X1)
,,,,68,94,,CCC1C(=O)N(S(C)(=O)=O)[C@H]2CCN(C(=O)[C@@H](NC(=O)[C@@H](NC(=O)[C@H](CC(=O)O)NC(C)=O)C(C)C)C(C)C)[C@H]12 (stereo partly specified)
99,28,172,341,,,,CC[C@H]1C(=O)N(S(C)(=O)=O)[C@H]2CCN(C(=O)[C@@H](NC(=O)OC(C)(C)C)C(C)C)[C@H]12
